The nature of data set [1]: Solubility of the compound in water. It counts as physicochemical. To be noted: buffer.
For data set [2], the target named is T1, Glucocorticoid receptor (Homo sapiens) (UniProt P04150).
T1 sequence (whole entry): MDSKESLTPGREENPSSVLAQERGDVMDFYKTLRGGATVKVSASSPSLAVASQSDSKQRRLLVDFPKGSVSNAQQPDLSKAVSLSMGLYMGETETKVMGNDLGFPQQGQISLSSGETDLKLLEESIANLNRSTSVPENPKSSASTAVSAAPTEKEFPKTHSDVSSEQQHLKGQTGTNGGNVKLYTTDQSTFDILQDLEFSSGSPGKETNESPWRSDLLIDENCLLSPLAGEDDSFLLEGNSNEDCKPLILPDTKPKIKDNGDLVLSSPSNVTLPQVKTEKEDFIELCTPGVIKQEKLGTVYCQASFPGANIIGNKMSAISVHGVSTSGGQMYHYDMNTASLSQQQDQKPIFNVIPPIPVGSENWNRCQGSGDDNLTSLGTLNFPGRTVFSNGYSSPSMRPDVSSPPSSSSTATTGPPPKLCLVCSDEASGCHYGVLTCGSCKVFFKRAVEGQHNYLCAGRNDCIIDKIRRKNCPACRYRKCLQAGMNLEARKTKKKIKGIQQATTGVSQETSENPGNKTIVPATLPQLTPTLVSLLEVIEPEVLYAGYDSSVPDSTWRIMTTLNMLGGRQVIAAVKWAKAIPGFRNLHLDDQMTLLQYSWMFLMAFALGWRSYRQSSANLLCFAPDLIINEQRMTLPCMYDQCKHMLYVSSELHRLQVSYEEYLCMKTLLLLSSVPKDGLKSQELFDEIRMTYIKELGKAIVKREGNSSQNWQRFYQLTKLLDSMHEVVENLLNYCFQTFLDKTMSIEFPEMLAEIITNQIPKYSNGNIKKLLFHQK
Description: Transrepression of GCR (unknown origin) expressed in human fibrosarcoma cells assessed as inhibition of DEX-induced GCR activation at 0.1 uM after 6 hrs by luciferase reporter gene assay relative to DEX; values are per cent of control. (A reporter such as luciferase makes a cellular process visible.)

In data set [3] the target is T1, Glucocorticoid receptor (Homo sapiens). In words: Transactivation of GCR (unknown origin) expressed in human fibrosarcoma cells at 0.1 uM after 6 hrs by luciferase reporter gene assay. It counts as cell-based. The gist of the method: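 GCR luciferase reporter run with single compound at 0.1 µM to probe agonism; reference agonist DEX at 1 µM.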
For data set [4] the target is unchanged. Description: Transrepression of GCR in human HeLa cells assessed as down regulation of GILZ mRNA expression at 0.4 uM after 24 hrs by Taqman-based real-time PCR analysis. It counts as cell-based. A digest of the protocol:
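GILZ expression measured in HeLa cells after 24 h treatment at 0.4 and 2 µM, relative to untreated cells.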

The subject of data set [5] is HeLa. Description: Cytotoxicity against human HeLa cells after 72 hrs by MTT assay. It counts as cell-based. A digest of the protocol: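 HeLa cells exposed 72 h in complete medium to 0.4, 2, 10, 50 and 250 µM; viability read by MTT. Means ± SE of 3 independent experiments run in triplicate.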
Data set [6] relates to HeLa. Description: Down regulation of GCRalpha expression in human HeLa cells at 0.4 uM after 24 hrs by Taqman-based real-time PCR analysis relative to control. It counts as functional. A digest of the protocol:
(§1)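 GCR transcripts quantified in HeLa cells after 24 h treatment at 0.4 and 2 µM. Means ± SD of 3 independent experiments; compared by one-way ANOVA.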
Background: Real-time PCR tracks product formation cycle by cycle.

Data set [7] concerns HeLa. Description: Down regulation of GCRalpha expression in human HeLa cells at 2 uM after 24 hrs by Taqman-based real-time PCR analysis relative to control. It counts as functional, cell-based. A digest of the protocol:
as §1

Data set [8] addresses T1, Glucocorticoid receptor (Homo sapiens). In words: Transrepression of GCR in human HeLa cells assessed as suppression of DEX-induced GILZ mRNA expression at 0.4 to 2 uM after 24 hrs by Taqman-based real-time PCR analysis. It counts as cell-based. The gist of the method:
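HeLa cells treated 24 h with DEX alone (0.1 µM) or DEX plus compound; GILZ transcription measured. RU486 plus DEX served as competitive-antagonist control.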

For data set [9] the target is unchanged. Description: Transrepression of GCR (unknown origin) expressed in human fibrosarcoma cells assessed as suppression of TNF-induced NFkappaB activity at 1 uM pretreated for 2 hrs followed by TNF addition after 4 hrs by luciferase reporter gene assay relative to control. It counts as cell-based. The gist of the method:
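Cells pretreated 2 h with compound alone, then TNF added and combination treatment continued 4 h; NF-kB luciferase reporter activity measured.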

“And” between values parts separate entries of the source, which are not always exact repeats. Equal values may be shown once. The source made the active and inactive calls. No cut-off for these calls is given here.

As to `Cl.NCc1ccc(-c2cn3c(n2)sc2ccccc23)cc1`, the solubility entry in [1] was “Soluble”.

Consider `CCn1c2ccccc2n2cc(-c3ccc(C#N)cc3)nc12`, for which, in data set [2], the residual activity worked out at 25%. Also, in data set [3], the result was inactive.

In the case of `Brc1ccc(-c2cn3c(n2)sc2ccccc23)cc1`, in data set [2], the residual activity was found to be 20%. Besides, in data set [3], the result was inactive.

Turning to `Nc1ccc(-c2cn3c(n2)sc2ccccc23)cc1`, in data set [2], the residual activity is 23%. Further, in [3], the outcome was inactive.

For `OCc1ccc(-c2cn3c(n2)sc2ccccc23)cc1`, the residual activity in data set [2] came out at 34%. Moreover, in data set [3], the outcome was inactive.

Regarding `Cl.NCc1ccc(-c2cn3c4c(sc3n2)CCCC4)cc1`, the residual activity in data set [2] was 23% and 35%. For the same molecule, in data set [1], the solubility entry is reported as “Soluble”. The outcome in [3] was inactive.

Turning to `Cc1ccc(-c2cn3c(n2)sc2ccccc23)cc1`, the residual activity in data set [2] was found to be 30%. In addition, in [3], the outcome was inactive.

As to `N#Cc1ccc(-c2cn3c4c(sc3n2)C(=O)CCC4)cc1`, the result (in data set [4]; with HeLa [6]) was Active. Also, the EC50 (usually the concentration that produces a half-maximal response) with HeLa [5] stood at 16 µM. Moreover, the outcome with HeLa [7] was inactive.

In the case of `O=C(O)c1ccc(-c2cn3c4c(sc3n2)CCCC4)cc1`, the outcome in [4] was Active. Further, it took 170 µM to reach a half-maximal effect in the data set on HeLa [5] (EC50). Further, the Activity with HeLa [6] came out at 50%. Besides, in the data set on HeLa [7], the outcome was inactive.

As for `N#Cc1ccc(-c2cn3c4c(sc3n2)CCCC4)cc1`, the result in data set [8] and in data set [3] was inactive. Besides, in data set [4], the result was Active. The molecule further had an EC50 in the data set on HeLa [5] of 1.7 µM. The residual activity in data set [2] is 18%. Also, in [9], the Activity is 76%.

For the molecule `NCc1ccc(-c2cn3c(n2)sc2ccccc23)cc1` [listing 1 of 2 here], the result in [8] and in data set [3] was inactive. Besides, the result in data set [4] was Active.

Regarding `COC(=O)c1ccc(-c2cn3c4c(sc3n2)CCCC4)cc1`, the outcome (in [4]; in the data set on HeLa [6]) was Active. This molecule also gave an EC50 in the data set with HeLa [5] of 7.7 µM. For the same molecule, the outcome with HeLa [7] was inactive.

The molecule `NCc1ccc(-c2cn3c(n2)sc2ccccc23)cc1` [listing 2 of 2 here] came in with an EC50 in the data set on HeLa [5] of 3.6 µM.

These data come from ChEMBL document CHEMBL4251737, “Imidazo[2,1-b]benzothiazol Derivatives as Potential Allosteric Inhibitors of the Glucocorticoid Receptor” (ACS Med Chem Lett, 2018).
